Assay results reported in ChEMBL document CHEMBL1140864, “The synthesis of ursolic acid derivatives with cytotoxic activity and the investigation of their preliminary mechanism of action” (Bioorg Med Chem, 2009).

Key:
HeLa [1] = assay: Antiproliferative activity against human HeLa cells after 96 hrs by MTT assay; assay type: functional, cell-based
Outline: (§1)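 Cells grown in RPMI 1640 with 10% FBS and penicillin/streptomycin at […] °C, 5% CO2. Trypsinised cells seeded at 1.0–2.0 × 10³ per well overnight, then exposed to a concentration range in medium for 96 h. MTT (1 mg/mL) added for 4 h, formazan dissolved in DMSO, read at 490 nm. IC50 is the concentration that cuts cell number to 50%; at least three repeats.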

HeLa [2] = assay: Antiproliferative activity against human HeLa cells at 10 uM after 96 hrs by MTT assay; assay type: functional
Outline: (§2)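 Same MTT set-up (RPMI 1640/10% FBS, 1.0–2.0 × 10³ cells per well, 96 h exposure, 4 h MTT, formazan in DMSO read at 490 nm). Value is the percent inhibition at a single 10 µM concentration. Experiments repeated at least three times.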

SK-OV-3 [3] = assay: Antiproliferative activity against human SKOV3 cells after 96 hrs by MTT assay; assay type: functional, cell-based; settings: SK-OV-3, 96 h; outline: as §1
SK-OV-3 [4] = assay: Antiproliferative activity against human SKOV3 cells at 10 uM after 96 hrs by MTT assay; assay type: functional; settings: SK-OV-3, 96 h; outline: as §2
BGC-823 [5] = assay: Antiproliferative activity against human BGC823 cells after 96 hrs by MTT assay; assay type: functional, cell-based; settings: BGC-823, 96 h; outline: as §1
BGC-823 [6] = assay: Antiproliferative activity against human BGC823 cells at 10 uM after 96 hrs by MTT assay; assay type: functional; settings: BGC-823, 96 h; outline: as §2

SMILES	IC50 (HeLa [1]) [µM]	inhibition at 10 µM (HeLa [2]) [%]	IC50 (SK-OV-3 [3]) [µM]	inhibition at 10 µM (SK-OV-3 [4]) [%]	IC50 (BGC-823 [5]) [µM]	inhibition at 10 µM (BGC-823 [6]) [%]
COC(=O)C(Cc1ccccc1)NC(=O)[C@]12CC[C@@H](C)[C@H](C)[C@H]1C1=CC[C@@H]3[C@@]4(C)CC[C@H](OC(C)=O)C(C)(C)[C@@H]4CC[C@@]3(C)[C@]1(C)CC2 (stereo not given in full)	> 10	32.9				
C[C@H]1[C@H](C)CC[C@]2(C(=O)NC(CO)C(=O)O)CC[C@]3(C)C(=CC[C@@H]4[C@@]5(C)CC[C@H](O)C(C)(C)[C@@H]5CC[C@]43C)[C@H]12 (stereo not given in full)	> 10	16.8				
CCC(C)C(NC(=O)[C@]12CC[C@@H](C)[C@H](C)[C@H]1C1=CC[C@@H]3[C@@]4(C)CC[C@H](O)C(C)(C)[C@@H]4CC[C@@]3(C)[C@]1(C)CC2)C(=O)O (stereo not given in full)	> 10	16.8	> 10	5.01		
COC(=O)C(CO)NC(=O)[C@]12CC[C@@H](C)[C@H](C)[C@H]1C1=CC[C@@H]3[C@@]4(C)CC[C@H](OC(C)=O)C(C)(C)[C@@H]4CC[C@@]3(C)[C@]1(C)CC2 (stereo not given in full)	4.3	59.9			> 10	15.7
COC(=O)C(Cc1ccc(O)cc1)NC(=O)[C@]12CC[C@@H](C)[C@H](C)[C@H]1C1=CC[C@@H]3[C@@]4(C)CC[C@H](OC(C)=O)C(C)(C)[C@@H]4CC[C@@]3(C)[C@]1(C)CC2 (stereo not given in full)	9.04	51.5			> 10	41.6
C[C@H]1[C@H](C)CC[C@]2(C(=O)NC(Cc3ccccc3)C(=O)O)CC[C@]3(C)C(=CC[C@@H]4[C@@]5(C)CC[C@H](O)C(C)(C)[C@@H]5CC[C@]43C)[C@H]12 (stereo not given in full)	> 10	27.5				
CC(=O)O[C@H]1CC[C@]2(C)[C@H]3CC=C4[C@@H]5[C@@H](C)[C@H](C)CC[C@]5(C(=O)NC(C)CO)CC[C@@]4(C)[C@]3(C)CC[C@H]2C1(C)C (stereo not given in full)	5.44	58.4				
CC(=O)OCc1ccccc1NC(=O)[C@]12CC[C@@H](C)[C@H](C)[C@H]1C1=CC[C@@H]3[C@@]4(C)CC[C@H](OC(C)=O)C(C)(C)[C@@H]4CC[C@@]3(C)[C@]1(C)CC2	> 10	30.5	> 10	1.19	> 10	13
COC(=O)C(NC(=O)[C@]12CC[C@@H](C)[C@H](C)[C@H]1C1=CC[C@@H]3[C@@]4(C)CC[C@H](OC(C)=O)C(C)(C)[C@@H]4CC[C@@]3(C)[C@]1(C)CC2)C(C)O (stereo not given in full)	6.86	55.9				
CC(=O)O[C@H]1CC[C@]2(C)[C@H]3CC=C4[C@@H]5[C@@H](C)[C@H](C)CC[C@]5(C(=O)O)CC[C@@]4(C)[C@]3(C)CC[C@H]2C1(C)C [O-ACETYLURSOLIC ACID]	> 10	37.8				
